Measurements from article PMC4589464 (Hepatology (Baltimore, Md.), 2015).
Entries after “also recorded” stand apart in the source; their conditions may differ. Where a name gives a salt, the structure may show the parent alone. Read-outs that look alike come from different tables or passages of the source.

Legend:
[1] = Cytotoxicity in MT-4 cells; format: cell-based; settings: human
[2] = in vitro; format: cell-based; settings: human
[3] = tested on: HIV-1NL4-3
[4] = tested on: HBV
[5] = tested on: HBV; experiment: microbe, parasite or virus in culture; settings: Hepatitis B virus, HepG2 2.2.15, 288 h, read-out: IC50 against Anti-HBV
[6] = tested on: HBVETV-R^L180M/S202G/M204V; experiment: Southern blot assay, Huh-7 cells transfected with ETV-resistant HBV plasmid; format: cell-based; settings: Hepatitis B virus, Huh-7, read-out: IC50 against HBVETV-R^L180M/S202G/M204V
Procedure, shortened: (§1)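 Huh-7 cells were transfected with the HBV variant-containing plasmid and cultured with a range of test compound concentrations. Core-associated HBV DNA was extracted and detected by Southern blot hybridization. IC50 was calculated from the change in signal density, generally averaged over two experiments. The fold change was taken relative to the IC50 against wild-type HBV plasmid.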

[7] = tested on: HBVADV-R^A181T/N236T; experiment: Southern blot assay, Huh-7 cells transfected with ADV-resistant HBV plasmid; format: cell-based; settings: Hepatitis B virus, Huh-7, read-out: IC50 against HBVADV-R^A181T/N236T
Procedure, shortened: as §1

[8] = tested on: HBV^WT; settings: read-out: IC50 against HBV^WT; Southern blotting assay; cited from earlier work
[9] = tested on: HBV^WT; experiment: Southern blot assay, Huh-7 cells transfected with pHBV^WT; format: cell-based; settings: Hepatitis B virus
[10] = tested on: HBV^WT; experiment: HBV^WT viremia in hu-liver-chimeric-uPA+/+/SCID+/+ mice; format: in vivo; settings: 0.02 mg/kg/day oral, 14 days; for greatest magnitude of serum HBV-DNA level reduction: HBV^WT-infected mice
[11] = tested on: HBVETV-R^L180M/S202G/M204V; experiment: HBVETV-R viremia in hu-liver-chimeric-uPA+/+/SCID+/+ mice; format: in vivo; settings: for effect on HBVETV-R^L180M/S202G/M204V viremia: 0.02 mg/kg/day oral once daily; for effect on HBVETV-R^L180M/S202G/M204V viremia / greatest magnitude of viremia reduction: 14 days; for greatest magnitude of viremia reduction: HBVETV-R-infected mice, 0.02 mg/kg/day oral, average of two mice; for difference in viremia reduction magnitude between HBV^WT and HBVETV-R^L180M/S202G/M204V: mouse model
Procedure, shortened: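 Human-liver-chimeric uPA+/+/SCID+/+ mice (SCID, uPA-transgenic, liver partly repopulated with human hepatocytes) were inoculated with the HBV variant. Dosing began 8 weeks later, once daily at 0.02 mg/kg/day for 14 days. Serum viremia was followed as log10 copies/ml change from baseline, along with serum human albumin and body weight per mouse. Livers were examined histologically at the end of dosing.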

[12] = Serum human albumin and body weight monitoring of treated HBV-infected mice; format: in vivo; settings: 0.02 mg/kg/day; for serum human albumin (h-albumin) levels: HBV^WT-infected mice; for body weights: treated mice, 14 days
[13] = tested on: HIV-2 strains; experiment: Activity against HIV-2 strains; format: cell-based; settings: Table S1
[14] = tested on: HepG2 cells; format: cell-based; settings: up to 100 μM; for mtDNA synthesis / mtDNA levels / L-lactate levels in culture medium: 12 days culture; for mtDNA synthesis / mtDNA levels: real-time mtDNA-PCR; for viable cell numbers (MTT assay): day 5 of culture
[15] = format: in vivo; settings: hu-liver-chimeric mice, 14-day administration
[16] = tested on: HIV-1; settings: read-out: in vitro anti-HIV-1 IC90 concentration; cited from earlier work
[17] = intraperitoneal administration 20 mg/kg; cited from earlier work
[18] = cited from earlier work
[19] = tested on: HIV-1NL4-3; experiment: microbe, parasite or virus in culture; settings: Human immunodeficiency virus 1, MT4, read-out: IC50 against Anti-HIV-1
[20] = Huh-7, read-out: IC50 against HBV^WT
[21] = Huh-7, read-out: IC50 against HBV^WT (Southern blot)

Compound	CC50 [1]	CC50 [2]	S.I. with Anti-HIV-1 (CC50/IC50) ([3]; MT-4 cells)	S.I. with Anti-HBV (CC50/IC50) ([4]; HepG2 2.2.15 cells)	IC50 [5]	also measured
Nc1ccn([C@@H]2CS[C@H](CO)O2)c(=O)n1 [3TC, lamivudine]	> 100 µM	> 100 µM	> 340	> 3,300	0.03 ± 0.01 µM	
Nc1nc(NC2CC2)c2ncn([C@H]3C=C[C@@H](CO)C3)c2n1 [ABC, abacavir]	> 100 µM	> 100 µM	> 170	> 26	3.9 ± 1 µM	
CC(C)(C)C(=O)OCOP(=O)(COCCn1cnc2c(N)ncnc21)OCOC(=O)C(C)(C)C [ADV, adefovir dipivoxil]	5.1 ± 1 µM	> 100 µM	21	> 500	0.2 ± 0.08 µM	IC50 [6]: 36.4 ± 23.5 µM; IC50 [7]: 39.5 ± 13.3 µM; IC50 [8]: 7.7 µM
Cc1cn([C@H]2C[C@H](N=[N+]=[N-])[C@@H](CO)O2)c(=O)[nH]c1=O [AZT, 3′-azido-3′-deoxythymidine]	30.5 ± 3.1 µM	> 100 µM	1,020		> 100 µM	
N#C[C@]1(CO)O[C@@H](n2cnc3c(N)nc(N)nc32)C[C@@H]1O [CAdA, 4′-C-cyano-2-amino-2′-deoxyadenosine]	3.5 ± 1.2 µM	3.8 ± 1 µM	8,750	9,500	0.0004 ± 0.0002 µM	IC50 [9, 20]: 0.007 ± 0.01 µM; IC50 [9, 21]: 0.0072 µM; IC50 [6]: 0.07 ± 0.01 µM; IC50 [7]: 0.09 ± 0.07 µM; effect on HBV^WT viremia [10]: significantly blocked the replication of HBV; greatest magnitude of serum HBV-DNA level reduction [10]: -2.9 log10 copies/ml; effect on HBVETV-R^L180M/S202G/M204V viremia [11]: significant level of viremia reduction by day 7; greatest magnitude of viremia reduction [11]: -1.4 log10 copies/ml; difference in viremia reduction magnitude between HBV^WT and HBVETV-R^L180M/S202G/M204V [11]: 30 fold; serum human albumin (h-albumin) levels [12]: moderately decreased h-albumin levels; body weights [12]: no significant difference in body weights; activity against HIV-2 strains [13]: potent activity against HIV-2 strains; mtDNA synthesis / mtDNA levels [14]: significantly lowered the levels of mtDNA; L-lactate levels in culture medium [14]: severely lowered the levels of L-lactate and viable cell numbers; viable cell numbers (MTT assay) [14]: severely lowered the levels of L-lactate and viable cell numbers
N#C[C@]1(CO)O[C@@H](n2cnc3c(=O)[nH]c(N)nc32)C[C@@H]1O [CdG, 4′-C-cyano-2′-deoxyguanosine]	2.8 ± 0.9 µM	3.2 ± 0.7 µM	7,000	8,000	0.0004 ± 0.0001 µM	IC50 [9, 20]: 0.01 ± 0.002 µM; IC50 [9, 21]: 0.0098 µM; IC50 [6]: 0.04 ± 0.03 µM; IC50 [7]: 0.04 ± 0.02 µM; effect on HBV^WT viremia [10]: significantly blocked the replication of HBV; greatest magnitude of serum HBV-DNA level reduction [10]: -2.7 log10 copies/ml; effect on HBVETV-R^L180M/S202G/M204V viremia [11]: significant level of viremia reduction by day 7; greatest magnitude of viremia reduction [11]: -1.2 log10 copies/ml; difference in viremia reduction magnitude between HBV^WT and HBVETV-R^L180M/S202G/M204V [11]: 30 fold; serum human albumin (h-albumin) levels [12]: moderately decreased h-albumin levels; body weights [12]: no significant difference in body weights; liver toxicity [15]: no significant liver toxicity or general toxicity; activity against HIV-2 strains [13]: potent activity against HIV-2 strains; mtDNA synthesis / mtDNA levels [14]: significantly lowered the levels of mtDNA; L-lactate levels in culture medium [14]: severely lowered the levels of L-lactate and viable cell numbers; viable cell numbers (MTT assay) [14]: severely lowered the levels of L-lactate and viable cell numbers
C#C[C@]1(CO)O[C@@H](n2cnc3c(N)nc(F)nc32)C[C@@H]1O [EFdA, 4′-ethynyl-2-fluoro-2′-deoxyadenosine]	19.2 ± 5.9 µM	> 100 µM	64,000	> 630	0.16 ± 0.03 µM	IC90 [16]: ~0.005 µM; maximal concentration [17]: 4 µg/mL; time of maximal concentration [17]: 30 min
C#C[C@]1(COP(=O)(O)OP(=O)(O)OP(=O)(O)O)O[C@@H](n2cnc3c(N)nc(F)nc32)C[C@@H]1O [EFdA-TP]						half-life [18]: ≥ 17 h
C=C1[C@H](CO)[C@@H](O)C[C@@H]1n1cnc2c(=O)[nH]c(N)nc21 [ETV, entecavir]	39.1 ± 8.7 µM	> 100 µM	38	> 140,000	0.0007 ± 0.0002 µM	IC50 [9, 20]: 0.014 ± 0.008 µM; IC50 [9, 21]: 0.0141 µM; IC50 [6]: > 1 µM; IC50 [7]: 0.18 µM; effect on HBV^WT viremia [10]: viremia levels significantly went down; effect on HBVETV-R^L180M/S202G/M204V viremia [11]: completely failed to reduce; also recorded: essentially no reduction; serum human albumin (h-albumin) levels [12]: comparable decrease of h-albumin levels; body weights [12]: no significant difference in body weights; mtDNA synthesis / mtDNA levels [14]: no reduction of mtDNA synthesis was observed; L-lactate levels in culture medium [14]: no L-lactate level changes were identified; viable cell numbers (MTT assay) [14]: slight and moderate decreases in the cell viability; number of HBV copies in HepG2 2.2.15 cells ([4]; at 100 nM, 12-day culture, cells alone 9.0 × 10^5 copies/well): ~ 0.9 × 10^5 copies/well
C#C[C@@]1(CO)C=C[C@H](n2cc(C)c(=O)[nH]c2=O)O1 [Ed4T, 2′,3′-didehydro-3′-deoxy-4′-ethynylthymidine]	> 100 µM	> 100 µM	> 380		> 100 µM	
Nc1nc(=O)n([C@@H]2CS[C@H](CO)O2)cc1F [FTC, emtricitabine]	> 100 µM	> 100 µM			0.02 ± 0.01 µM	S.I. with Anti-HIV-1 (CC50/IC50) [3]: > 430; S.I. with Anti-HBV (CC50/IC50) [4]: > 5,000; IC50 [19]: 0.23 ± 0.1 µM
Cc1cn([C@@H]2C[C@@H](O)[C@H](CO)O2)c(=O)[nH]c1=O [LdT, telbivudine]	> 100 µM	> 100 µM		> 14,000	0.007 ± 0.001 µM	
CC(C)OC(=O)OCOP(=O)(CO[C@H](C)Cn1cnc2c(N)ncnc21)OCOC(=O)OC(C)C [TDF, tenofovir disoproxil fumarate]		> 100 µM	70	> 2,500	0.04 ± 0.01 µM	CC50 ([1]; MT-4 cells): 40.4 ± 11.3 µM
Cc1cn([C@H]2C=C[C@@H](CO)O2)c(=O)[nH]c1=O [d4T, 2′,3′-didehydro-3′-deoxythymidine]	> 100 µM	> 100 µM			> 100 µM	S.I. with Anti-HIV-1 (CC50/IC50) [3]: > 150
Nc1ccn([C@H]2CC[C@@H](CO)O2)c(=O)n1 [ddC, 2′,3′-dideoxycytidine]		> 100 µM	> 300	> 130	0.75 ± 0.12 µM	CC50 ([1]; MT-4 cells): > 100 µM; mtDNA synthesis / mtDNA levels [14]: significantly decreased mtDNA synthesis at 1 μM and beyond; L-lactate levels in culture medium [14]: without causing any significant decrease in L-lactate amounts or viable cell numbers; viable cell numbers (MTT assay) [14]: without causing any significant decrease in L-lactate amounts or viable cell numbers
OC[C@@H]1CC[C@H](n2cnc3c(O)ncnc32)O1 [ddI, 2′,3′-dideoxyinosine]	> 100 µM	> 100 µM			3.7 ± 0.7 µM	
